# Source: ChEMBL document CHEMBL1123554, “Acetylenic nucleosides. 4. 1-beta-D-arabinofuranosyl-5-ethynylcytosine. Improved synthesis and evaluation of biochemical and antiviral properties” (1987)
# How the values were obtained:
# [1] = biological target: Cytidine deaminase (Homo sapiens) (UniProt P32320); experiment: relative velocity was determined against deaminase purified from human acute myeloblastic leukemia cells
# Human alphaherpesvirus 1 [2] = experiment: Antiviral activity against DNA polymerase mutant resistant to KOS(parental) was determined at a conc of 100 uM; assay type: functional
# Method in brief: (§1)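 HSV-infected HeLa BU cells seeded in 25-cm² flasks. The next day, virus was added at a multiplicity of 3–5 PFU/cell and allowed 1 h to adsorb. Virus was then removed and growth medium with or without drug was added. Cells were held at 37 °C for 24 h, then frozen at –70 °C until titration. Yield is expressed as PFU, % of untreated control.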
# Human alphaherpesvirus 1 [3] = experiment: Antiviral activity against HSV-1 kinase mutant resistant to SCS(parental) was determined at a conc of 100 uM; assay type: functional
# Method in brief: as §1
# Human alphaherpesvirus 1 [4] = experiment: Antiviral activity against HSV-1 kinase mutant resistant to B3(BVdU) was determined at a conc of 50 uM; assay type: functional
# Method in brief: as §1
# Human alphaherpesvirus 1 [5] = experiment: Antiviral activity against HSV-1 kinase mutant resistant to SCS(parental) was determined at a conc of 50 uM; assay type: functional
# Method in brief: as §1
# Human alphaherpesvirus 1 [6] = experiment: Antiviral activity against DNA polymerase mutant resistant to PFA 5a(PFA) was determined at a conc of 100 uM; assay type: functional
# Method in brief: as §1
# Human alphaherpesvirus 1 [7] = experiment: Antiviral activity against DNA polymerase mutant resistant to PFA 3b(PFA) was determined at a conc of 100 uM; assay type: functional
# Method in brief: as §1
# Human alphaherpesvirus 1 [8] = experiment: Antiviral activity against DNA polymerase mutant resistant to PFA 1a (PFA) was determined at a conc of 100 uM; assay type: functional
# Method in brief: as §1
# Human alphaherpesvirus 1 [9] = experiment: Antiviral activity against DNA polymerase mutant resistant to PFA 5a(PFA) was determined at a conc of 50 uM; assay type: functional
# Method in brief: as §1
# Human alphaherpesvirus 1 [10] = experiment: Antiviral activity against DNA polymerase mutant resistant to PFA 3b(PFA) was determined at a conc of 50 uM; assay type: functional
# Method in brief: as §1
# Human alphaherpesvirus 1 [11] = experiment: Antiviral activity against HSV-1 kinase mutant resistant to Tr7(ACV) was determined at a conc of 100 uM; assay type: functional
# Method in brief: as §1
# Human alphaherpesvirus 2 = experiment: Antiviral activity against HSV-2 (333)was determined at a conc of 50 uM; assay type: functional
# Method in brief: as §1
# Human alphaherpesvirus 1 [12] = experiment: Antiviral activity against HSV-1 kinase mutant resistant to Tr7(ACV) was determined at a conc of 50 uM; assay type: functional
# Method in brief: as §1
# Human alphaherpesvirus 1 [13] = experiment: Antiviral activity against DNA polymerase mutant resistant to KOS(parental) was determined at a conc of 50 uM; assay type: functional
# Method in brief: as §1
# [14] = biological target: Cytidine deaminase (Homo sapiens) (UniProt P32320); experiment: Relative velocity was determined against deaminase purified from human acute myeloblastic leukemia cells
# Human alphaherpesvirus 1 [15] = experiment: Antiviral activity against DNA polymerase mutant resistant to PFA 1a (PFA) was determined at a conc of 50 uM; assay type: functional
# Method in brief: as §1
# Human alphaherpesvirus 1 [16] = experiment: Antiviral activity against HSV-1 kinase mutant resistant to B3(BVdU) was determined at a conc of 100 uM; assay type: functional
# Method in brief: as §1
# Human alphaherpesvirus 1 [17] = experiment: Antiviral activity against HSV-1 kinase mutant resistant to S1(ACV) was determined at a conc of 100 uM; assay type: functional
# Method in brief: as §1
# [18] = tested on: Thymidine kinase (Human herpesvirus 2); experiment: Phosphorylating activity of viral HSV -2 (333) induced thymidine kinase relative to dThdK was determined; conditions: Human alphaherpesvirus 2
# Human alphaherpesvirus 1 [19] = experiment: Antiviral activity against HSV-1 kinase mutant resistant to S1(ACV) was determined at a conc of 50 uM; assay type: functional
# Method in brief: as §1
# Human alphaherpesvirus 1 [20] = experiment: Antiviral activity against HSV-1 kinase mutant resistant to B3(BVdU) was determined at a conc of 30 uM; assay type: functional
# Method in brief: as §1
# Human alphaherpesvirus 1 [21] = experiment: Antiviral activity against HSV-1 kinase mutant resistant to SCS(parental) was determined at a conc of 30 uM; assay type: functional
# Method in brief: as §1
# Human alphaherpesvirus 1 [22] = experiment: Antiviral activity against HSV-1 kinase mutant resistant to Tr7(ACV) was determined at a conc of 30 uM; assay type: functional
# Method in brief: as §1
# Chain of Cytidine deaminase (Homo sapiens) (P32320 whole entry, looked up): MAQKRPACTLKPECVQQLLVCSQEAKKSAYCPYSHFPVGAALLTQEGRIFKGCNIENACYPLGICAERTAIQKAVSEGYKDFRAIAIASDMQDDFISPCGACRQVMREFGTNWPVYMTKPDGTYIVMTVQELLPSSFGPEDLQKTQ
Compound,Control (Human alphaherpesvirus 1 [4]) [%],Control (Human alphaherpesvirus 1 [5]) [%],Control (Human alphaherpesvirus 1 [9]) [%],Control (Human alphaherpesvirus 1 [10]) [%],Control (Human alphaherpesvirus 1 [12]) [%],Control (Human alphaherpesvirus 1 [13]) [%],Control (Human alphaherpesvirus 1 [15]) [%],Control (Human alphaherpesvirus 1 [19]) [%],also measured
Nc1ccn([C@H]2C[C@H](O)[C@@H](CO)O2)c(=O)n1,,,,,,,,,Relative velocity [1]: 1
C#Cc1cn(C2O[C@H](CO)[C@@H](O)[C@@H]2O)c(=O)nc1N (stereo not given in full),0.04,0.38,0,0.36,4.7,0.06,0.54,70,Control (Human alphaherpesvirus 1 [2]): 0.06%; Control (Human alphaherpesvirus 1 [3]): 0.12%; Control (Human alphaherpesvirus 1 [6]): 0.1%; Control (Human alphaherpesvirus 1 [7]): 0.04%; Control (Human alphaherpesvirus 1 [8]): 0.04%; Control (Human alphaherpesvirus 1 [11]): 0.12%; Control (Human alphaherpesvirus 2): 0.28%; Relative velocity [14]: 0.02; Control (Human alphaherpesvirus 1 [16]): 0.06%; Control (Human alphaherpesvirus 1 [17]): 59%; Relative velocity [18]: 30%
O=c1[nH]c(=O)n([C@H]2C[C@H](O)[C@@H](CO)O2)cc1/C=C/Br [BRIVUDINE],,,,,,,,,Control (Human alphaherpesvirus 1 [20]): 52%; Control (Human alphaherpesvirus 1 [21]): 0.4%; Control (Human alphaherpesvirus 1 [22]): 0.8%
O=C(O)P(=O)(O)O [FOSCARNET],,,63,24,,2.9,37,,
Nc1nc2c(ncn2COCCO)c(=O)[nH]1 [ACYCLOVIR],0.3,0.2,21,63,10,3,37,18,
